Experimental data: ChEMBL document CHEMBL1250516, “Potent and fully noncompetitive peptidomimetic inhibitor of multidrug resistance P-glycoprotein” (J Med Chem, 2010); call rule not given here
pIC50: −log10 of the molar value. Square brackets hold non-standard residues; d marks the D form. Peptide text beside a SMILES is read from it. * marks the point of attachment. Hyp = O=C(O)[C@@H]1C[C@@H](O)CN1; Aad = N[C@@H](CCCC(=O)O)C(=O)O; Cbz = O=C(OCc1ccccc1)*; PhAc = O=C(Cc1ccccc1)*; Boc = CC(C)(C)OC(=O)*; OBn = c1ccc(CO*)cc1; Bn = c1ccc(C*)cc1; OtBu = CC(C)(C)O*; tBu = CC(C)(C)*

Legend:
[1] = biological target: T1, MDR1 (P-glycoprotein, ABCB1) (Homo sapiens, UniProt P08183); assay: Inhibition of human MDR1 expressed in mouse NIH3T3 cells assessed as inhibition of drug efflux in at 10 uM by flow cytometry; type: cell-based; details: mouse NIH3T3 cells expressing human MDR1
[2] = biological target: T1, MDR1 (P-glycoprotein, ABCB1); assay: Inhibition of human MDR1 expressed in mouse NIH3T3 cells assessed as inhibition of drug efflux in at 2 uM by flow cytometry; type: cell-based; details: mouse NIH3T3 cells expressing human MDR1
[3] = biological target: T2, ATP-dependent translocase ABCB1 (Homo sapiens, UniProt P08183); assay: Inhibition of human MDR1 expressed in mouse NIH3T3 cells assessed as inhibition of drug efflux by flow cytometry; type: cell-based
P-glycoprotein (ABCB1) = P-glycoprotein (ABCB1) (Homo sapiens, UniProt P08183); assay: Inhibition of p-glycoprotein expressed in human K562/R7 cells assessed as inhibition of drug efflux at 10 uM by flow cytometry; type: cell-based; details: K562/R7 cells expressing P-glycoprotein
Outline: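 K562/R7 cells (1×10⁶/mL RPMI 1640) were incubated for 1 h at 37 °C with 10 μM daunorubicin (final), with or without 10 μM compound. Cells were washed in ice-cold PBS, kept on ice, and retained fluorescence was read by flow cytometry. Cyclosporin A served as positive control. Duplicate experiments carried out twice.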

[4] = biological target: MRP1 (multidrug resistance-associated protein 1) (Homo sapiens, UniProt P33527); assay: Inhibition of MRP1 expressed in BHK cells assessed as inhibition of drug efflux at 10 uM; type: cell-based; details: hamster, BHK cells expressing MRP1
Outline: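 BHK-21 cells expressing MRP1 were treated with compound at 10 μM in a flow-cytometric drug efflux inhibition assay. % inhibition of efflux was calculated as for the P-gp assay. Duplicates run twice.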

BCRP (ABCG2) = biological target: T3, BCRP (ABCG2) (Homo sapiens, UniProt Q9UNQ0); assay: Inhibition of BCRP expressed in HEK293 cells assessed as inhibition of drug efflux at 10 uM by flow cytometry; type: cell-based; details: HEK293 cells expressing BCRP
T3 sequence (Q9UNQ0 whole entry): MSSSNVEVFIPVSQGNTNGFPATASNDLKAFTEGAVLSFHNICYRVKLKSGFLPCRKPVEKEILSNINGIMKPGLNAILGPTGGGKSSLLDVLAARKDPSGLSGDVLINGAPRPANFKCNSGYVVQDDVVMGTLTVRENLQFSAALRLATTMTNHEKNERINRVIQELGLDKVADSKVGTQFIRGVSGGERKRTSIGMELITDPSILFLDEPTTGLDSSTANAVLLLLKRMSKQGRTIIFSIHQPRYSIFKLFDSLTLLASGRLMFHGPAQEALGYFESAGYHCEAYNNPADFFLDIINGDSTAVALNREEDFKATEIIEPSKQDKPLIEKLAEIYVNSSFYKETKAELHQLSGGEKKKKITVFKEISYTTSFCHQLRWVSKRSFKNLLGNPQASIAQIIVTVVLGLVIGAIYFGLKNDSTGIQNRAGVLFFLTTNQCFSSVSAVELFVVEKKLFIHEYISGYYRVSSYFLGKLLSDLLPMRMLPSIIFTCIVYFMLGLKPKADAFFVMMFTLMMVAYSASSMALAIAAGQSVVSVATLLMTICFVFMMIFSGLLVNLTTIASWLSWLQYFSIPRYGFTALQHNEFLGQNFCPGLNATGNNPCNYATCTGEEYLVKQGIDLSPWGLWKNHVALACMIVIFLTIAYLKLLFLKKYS
Outline: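 Human embryonic kidney 293 cells transfected with BCRP/ABCG2, tested with each compound at 10 μM. Intracellular fluorescent transported drug measured by flow cytometry. % efficacy = 100 × (FA − FBG)/(Fe − FBG): FA is transporter-expressing cells with drug, FBG is without drug (background), and Fe is control cells lacking the transporter. Mean of duplicate experiments carried out twice.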

[5] = biological target: T2, ATP-dependent translocase ABCB1; assay: Inhibition of human MDR1 expressed in mouse NIH3T3 cells assessed as potentiation of daunorubicin-mediated cytotoxicity at 1 uM; type: cell-based; details: nih3t3, 1 µM
Outline: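 Control NIH3T3 and NIH3T3/P-gp cells were seeded at 2500 cells/well and settled for 24 h. They were then exposed for 72 h at 37 °C in 5% CO2 to increasing daunorubicin concentrations with 1 μM modulator. Survival was read by MTT, with 100% taken as cell number without anticancer drug.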

[6] = Cytotoxicity against mouse NIH/3T3 cells assessed as effect on cell viability up to 1 uM after 72 hrs by MTT assay; type: cell-based; details: nih3t3, 72 h
Outline: (§1)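 Parental NIH3T3 or NIH3T3/P-gp (human MDR1-G185 transfected) cells were seeded at 2500 cells/well and allowed to attach for 24 h at 37 °C in 5% CO2. Compound was added at increasing concentrations in 1% DMSO and incubated for 72 h. Viability was read by MTT colorimetric assay. 100% survival was taken as cell number without compound.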

[7] = biological target: T2, ATP-dependent translocase ABCB1; assay: Displacement of daunorubicin form H-site of human MDR1 expressed in mouse NIH3T3 cells at 0.11 to 1 uM by noncompetitive binding assay; type: cell-based; details: in the assay text read “Hoechst 33342” for “daunorubicin”
Outline: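 NIH3T3/P-gp and NIH3T3 cells (10⁵) were incubated with daunorubicin (5, 10, 15, 20 μM) or Hoechst 33342 (0–10 μM), with inhibitor at 0, 0.11, 0.22, 0.33 or 1 μM. Drug retained inside the cells after 1 h was measured by flow cytometry. Data were fitted to Michaelis–Menten to give Rmax and KM. KI came from Rmax⁰ = Rmax/(1+[I]/KI). Mean of two duplicate experiments.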

[8] = Cytotoxicity against mouse NIH/3T3 cells assessed as decrease in cell viability at > 2 uM after 72 hrs by MTT assay; type: cell-based; details: nih3t3, 72 h; outline: as §1
[9] = Cytotoxicity against mouse NIH/3T3 cells expressing human MDR1 assessed as effect on cell viability up to 1 uM after 72 hrs by MTT assay; type: ADME, cell-based; details: nih3t3, 72 h; outline: as §1
[10] = Cytotoxicity against mouse NIH/3T3 cells expressing human MDR1 assessed as decrease in cell viability at > 2 uM after 72 hrs by MTT assay; type: ADME, cell-based; details: nih3t3, 72 h; outline: as §1
[11] = biological target: T2, ATP-dependent translocase ABCB1; assay: Displacement of daunorubicin form R-site of human MDR1 expressed in mouse NIH3T3 cells at 0.11 to 1 uM by noncompetitive binding assay

T2 sequence (P08183 whole entry): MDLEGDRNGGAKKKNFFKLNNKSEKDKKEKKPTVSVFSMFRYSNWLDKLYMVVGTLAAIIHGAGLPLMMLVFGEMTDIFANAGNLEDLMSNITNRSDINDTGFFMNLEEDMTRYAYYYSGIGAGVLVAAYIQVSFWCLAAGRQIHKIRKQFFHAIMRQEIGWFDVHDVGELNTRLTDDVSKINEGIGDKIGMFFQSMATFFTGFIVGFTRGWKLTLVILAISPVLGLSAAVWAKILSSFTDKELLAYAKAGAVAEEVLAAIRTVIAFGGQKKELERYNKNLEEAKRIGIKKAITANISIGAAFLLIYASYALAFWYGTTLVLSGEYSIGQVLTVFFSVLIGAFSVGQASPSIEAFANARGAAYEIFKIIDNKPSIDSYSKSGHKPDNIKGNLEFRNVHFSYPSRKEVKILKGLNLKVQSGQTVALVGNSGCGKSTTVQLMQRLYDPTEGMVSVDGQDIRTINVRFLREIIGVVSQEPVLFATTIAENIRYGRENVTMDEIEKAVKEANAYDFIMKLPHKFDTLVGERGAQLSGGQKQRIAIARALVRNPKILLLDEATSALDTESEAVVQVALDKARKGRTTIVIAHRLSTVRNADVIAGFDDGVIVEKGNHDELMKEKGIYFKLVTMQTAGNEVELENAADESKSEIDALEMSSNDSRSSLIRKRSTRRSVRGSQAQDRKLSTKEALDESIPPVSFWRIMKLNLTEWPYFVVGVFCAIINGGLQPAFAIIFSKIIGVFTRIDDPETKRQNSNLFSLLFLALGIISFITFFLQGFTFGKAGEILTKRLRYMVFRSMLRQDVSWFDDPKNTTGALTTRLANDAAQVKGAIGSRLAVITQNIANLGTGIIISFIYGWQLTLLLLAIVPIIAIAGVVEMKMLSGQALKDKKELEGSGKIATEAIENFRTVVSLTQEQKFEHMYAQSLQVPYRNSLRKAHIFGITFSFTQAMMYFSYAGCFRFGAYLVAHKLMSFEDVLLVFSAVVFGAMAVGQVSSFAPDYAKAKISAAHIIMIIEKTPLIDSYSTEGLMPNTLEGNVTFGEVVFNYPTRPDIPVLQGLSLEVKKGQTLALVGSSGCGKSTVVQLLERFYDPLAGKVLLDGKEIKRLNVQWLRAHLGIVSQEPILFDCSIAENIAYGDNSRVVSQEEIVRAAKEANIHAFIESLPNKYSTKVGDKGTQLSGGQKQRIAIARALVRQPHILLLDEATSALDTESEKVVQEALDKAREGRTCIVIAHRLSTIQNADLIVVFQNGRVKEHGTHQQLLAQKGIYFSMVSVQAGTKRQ
T1 sequence (P08183 whole entry): as above
Chain of P-glycoprotein (ABCB1) (P08183 whole entry): as above

SMILES	inhibition at 10 µM [1] [%]	inhibition at 10 µM (P-glycoprotein (ABCB1)) [%]	other results
CC(C)(C)OC(=O)CNC(=O)[C@H](Cc1ccc(OC(C)(C)C)cc1)NC(=O)OC(C)(C)C	93.4		inhibition at 2 µM [2]: 38%
CC(C)(C)OC(=O)CCC[C@@H](Cc1ccc(OC(C)(C)C)cc1)NC(=O)OC(C)(C)C	78.7		
CC(C)(C)OC(=O)N[C@@H](CC(=O)OCc1ccccc1)C(=O)C[C@H](CCCCNC(=O)OCc1ccccc1)C(=O)OCc1ccccc1	35.7		
CC(C)(C)OC(=O)CC(C(=O)[C@H](Cc1ccc(OC(C)(C)C)cc1)NC(=O)OC(C)(C)C)S(=O)(=O)c1ccccc1 (stereo not given in full)	106		pIC50 [3]: 5.81
CC(C)(C)OC(=O)[C@H](CCCCNC(=O)OCc1ccccc1)NC(=O)[C@@H]1C[C@@H](OCc2ccccc2)CN1C(=O)OC(C)(C)C (Boc-[Hyp](Bn)-Lys(Cbz)-OtBu)		83.5	inhibition at 2 µM [2]: 120%; inhibition at 10 µM [4]: 7%
CC(C)(C)OC(=O)N[C@@H](Cc1ccc(OC(C)(C)C)cc1)C(=O)N[C@@H](CCCCNC(=O)OCc1ccccc1)C(=O)OC(C)(C)C (Boc-Tyr(tBu)-Lys(Cbz)-OtBu)	34		
O=C(CCC(=O)N[C@@H](CCC(=O)OCC1CCCCC1)C(=O)OCc1ccccc1)N[C@@H](CCC(=O)OCc1ccccc1)C(=O)OCc1ccccc1	29.3		
CC(C)(C)OC(=O)N[C@@H](Cc1ccc(OC(C)(C)C)cc1)C(=O)CS(=O)(=O)c1ccccc1	49.1		
CC(C)(C)OC(=O)N[C@@H](CC(=O)OCc1ccccc1)C(=O)CCC(=O)N[C@@H](CCCCNC(=O)OCc1ccccc1)C(=O)OC(C)(C)C	67.7		
CC(C)(C)OC(=O)[C@H](CCCCNC(=O)OCc1ccccc1)NC(=O)[C@@H]1C[C@@H](OC(=O)C2CCCCC2)CN1C(=O)OC(C)(C)C	106	94.9	pIC50 [3]: 5.77; inhibition at 10 µM (BCRP (ABCG2)): 11.2%
O=C(CCC(=O)N[C@@H](CCC(=O)OCc1ccccc1)C(=O)OCc1ccccc1)N[C@@H](CCC(=O)OCc1ccccc1)C(=O)OCc1ccccc1 [REVERSIN 213]	26.6		
CC(C)(C)OC(=O)[C@H](CCCCNC(=O)OCc1ccccc1)NC[C@@H]1C[C@@H](OCc2ccccc2)CN1C(=O)OC(C)(C)C		77.6	inhibition at 10 µM [4]: 9%; inhibition (INH) [5]: Active; Activity [6]: Non-toxic; Activity [7]: Active; Activity [8]: Toxic; Activity [9]: Non-toxic; Activity [10]: Toxic; Activity [11]: Active
CC(C)(C)OC(=O)N[C@H](CN[C@@H](CCCCNC(=O)OCc1ccccc1)C(=O)OC(C)(C)C)Cc1ccc(OC(C)(C)C)cc1	49.1		
CC(C)(C)OC(=O)N[C@@H](CCCOC(=O)C1CCCCC1)C(=O)N[C@@H](CCCCNC(=O)OCc1ccccc1)C(=O)OC(C)(C)C	82.3	80.4	inhibition at 2 µM [2]: 35.7%
CC(C)(C)OC(=O)[C@H](CCCCNC(=O)OCc1ccccc1)NC(=O)[C@@H]1C[C@@H](OC(=O)Cc2ccccc2)CN1C(=O)OC(C)(C)C (Boc-[Hyp](PhAc)-Lys(Cbz)-OtBu)	68.2	88.2	inhibition at 10 µM (BCRP (ABCG2)): 10%
CC(C)(C)OC(=O)CC(C(O)[C@H](Cc1ccc(OC(C)(C)C)cc1)NC(=O)OC(C)(C)C)S(=O)(=O)c1ccccc1 (stereo not given in full)	104		
CC(C)(C)OC(=O)CC[C@H](NC(=O)OC(C)(C)C)C(=O)N[C@@H](CCCCNC(=O)OCc1ccccc1)C(=O)OC(C)(C)C (Boc-Glu(OtBu)-Lys(Cbz)-OtBu)	37.2		
CC(C)(C)OC(=O)N[C@@H](CCOC(=O)C1CCCCC1)C(=O)N[C@@H](CCCCNC(=O)OCc1ccccc1)C(=O)OC(C)(C)C	61.8		
CC(C)(C)OC(=O)[C@H](CCCCNC(=O)OCc1ccccc1)NC(=O)[C@@H]1C[C@@H](OCC2CCCCC2)CN1C(=O)OC(C)(C)C	76.6	79.8	inhibition at 2 µM [2]: 82.2%
CC(C)(C)OC(=O)N[C@@H](CCC(=O)OCc1ccccc1)C(=O)N[C@@H](CCCCNC(=O)OCc1ccccc1)C(=O)OC(C)(C)C (Boc-Glu(OBn)-Lys(Cbz)-OtBu)	63.7		
CC(C)(C)OC(=O)C/C=C/[C@H](Cc1ccc(OC(C)(C)C)cc1)NC(=O)OC(C)(C)C	71.2		
CC(C)(C)OC(=O)N[C@@H](CC(=O)OCc1ccccc1)C(=O)N[C@@H](CCCCNC(=O)OCc1ccccc1)C(=O)OC(C)(C)C [REVERSIN 121] (Boc-Asp(OBn)-Lys(Cbz)-OtBu)	75.8	88	pIC50 [3]: 5.85
CC(C)(C)OC(=O)N[C@@H](CCOCc1ccccc1)C(=O)N[C@@H](CCCCNC(=O)OCc1ccccc1)C(=O)OC(C)(C)C	49.2		
CC(C)(C)OC(=O)N[C@@H](CCOC(=O)Cc1ccccc1)C(=O)N[C@@H](CCCCNC(=O)OCc1ccccc1)C(=O)OC(C)(C)C	59.6		
CC(C)(C)OC(=O)N[C@@H](CCCC(=O)OCc1ccccc1)C(=O)N[C@@H](CCCCNC(=O)OCc1ccccc1)C(=O)OC(C)(C)C (Boc-[Aad](OBn)-Lys(Cbz)-OtBu)	97.8	65.5	inhibition at 2 µM [2]: 37%
